Screening data deposited in PubChem by Johns Hopkins Ion Channel Center.
The list is not random: actives were taken first. Their share in the collection is about 3.8%.
KCNQ1 inh – human KCNQ1 channel inhibition. P51787. CHO-K1 KCNQ1, FluxOR thallium flux fluorescence; stronger effect = higher value. B-score at 10 µM. 1.3% of 310,000 active;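 active = compounds whose thallium flux B-score, printed positive for inhibition, exceeds three library SD while starting fluorescence stays within three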;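 note: channel opened by potassium depolarization with thallium stimulus after 20 min compound exposure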
Target sequence (P51787 whole entry, looked up): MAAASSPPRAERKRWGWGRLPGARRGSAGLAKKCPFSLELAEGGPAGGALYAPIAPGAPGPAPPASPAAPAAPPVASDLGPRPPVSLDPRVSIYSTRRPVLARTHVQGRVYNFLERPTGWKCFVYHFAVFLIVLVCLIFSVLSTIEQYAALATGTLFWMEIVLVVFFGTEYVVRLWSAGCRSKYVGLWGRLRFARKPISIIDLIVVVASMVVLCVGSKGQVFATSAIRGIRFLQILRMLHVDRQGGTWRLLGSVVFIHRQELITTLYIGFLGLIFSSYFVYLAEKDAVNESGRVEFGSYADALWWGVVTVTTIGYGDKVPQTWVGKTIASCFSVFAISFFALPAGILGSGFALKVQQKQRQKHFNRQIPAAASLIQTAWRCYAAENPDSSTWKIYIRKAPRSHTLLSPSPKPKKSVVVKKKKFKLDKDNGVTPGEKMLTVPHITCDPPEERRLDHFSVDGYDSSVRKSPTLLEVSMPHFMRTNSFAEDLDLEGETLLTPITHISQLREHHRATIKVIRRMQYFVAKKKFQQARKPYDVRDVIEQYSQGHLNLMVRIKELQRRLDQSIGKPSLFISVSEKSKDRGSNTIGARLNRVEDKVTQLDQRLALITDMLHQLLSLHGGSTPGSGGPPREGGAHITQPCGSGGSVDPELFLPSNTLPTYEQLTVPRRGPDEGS
KCNK9 inh – blocks the human KCNK9 two-pore domain potassium channel; AID 488922; HEK293 KCNK9, FluxOR thallium flux fluorescence; stronger effect = lower value; B-score at 10 µM; 1.2% of 310,000 active;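 active = ratio B-score over 3 SD below the library mean, with starting fluorescence within 5 SD of its mean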;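 note: negative B-score means less thallium flux so channel inhibition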
KCNK3 inh – human KCNK3 channel inhibition, primary screen; CHO-KCNK3 thallium flux, FluxOR fluorescence; stronger effect = lower value; B-score at 10 µM; 0.84% of 340,000 active;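 active = B-score under library mean minus 4 SD, starting fluorescence ratio at most library mean plus 5 SD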;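 note: more negative B-score means stronger inhibition of thallium flux through KCNK3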
hERG protect – shields human hERG channel from block by proarrhythmic agents. Q12809. CHO-hERG, FluxOR thallium flux, dofetilide IC70 present. activation (rescue from dofetilide block), less the hit threshold, % at 10 µM. 0.51% of 310,000 active;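 active = activation above the mean of controls blocked by dofetilide plus 5 SD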;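 note: thallium influx through hERG after potassium depolarization seen as dye fluorescence rise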
Kir21 block – inhibitors of mouse Kir2.1 inward-rectifier potassium channel; HEK293-Kir2.1, FluxOR thallium flux fluorescence; stronger effect = lower value; B-score at 10 µM; 0.85% of 310,000 active; AID 1672;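 active = fluorescence ratio B-score at or below minus 3 SD of library scores, with starting-brightness B-score within 2 SD, cut at about -4.2 in these data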;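 note: channel flux triggered by added potassium and thallium sulfate stimulus; B-score of peak minus minimum fluorescence over baseline after thallium stimulus; more negative B-score means stronger Kir2.1 block with less thallium influx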
KCNQ1 pot – potentiators or activators of human KCNQ1 potassium channel; 0.35% of 310,000 active; B-score at 10 µM; CHO-K1 KCNQ1, thallium flux FluxOR fluorescence; stronger effect = higher value;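 active = fluorescence ratio B-score, a plate-corrected score, at least three library SD, with initial intensity B-score within 5 SD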
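Doses: Single concentration per compound, DMSO matched to controls | Test system: KCNQ1-transfected CHO-K1 cells | Timing: 90 min dye loading and 20 min compound exposure, both at room temperature | Measured by: Kinetic FluxOR thallium fluorescence, 10-s 1-Hz baseline, 110-s post-stimulus read | Medium: Assay buffer with matched DMSO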
KCNK9 block conf – confirmation of human KCNK9 potassium channel inhibitors. shares compounds with KCNK9 inh. HEK293 KCNK9 cells, FluxOR thallium flux fluorescence. inhibition, % at 10 µM. 43% of 4,900 active. AID 492992;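 active = thallium signal inhibited by more than 5 SD of the compound-free buffer control wells, on both duplicate plates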
Kir2-1 spec – tests whether KCNK9 modulators also affect mouse Kir2.1. shares compounds with KCNK9 inh. 4% of 4,900 active. Kir2.1 cells, FluxOR thallium flux fluorescence. inhibition, % at 10 µM. AID 492993;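 active = thallium signal drop more than 5 SD beyond the mean of the no-compound control wells, seen in both duplicate plates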;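 note: signal is fluorescence rise after thallium addition divided by baseline fluorescence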
HEK293 Tl ctr – second counter-screen for KCNK9 modulators: effect in non-induced cells. inhibition, % at 10 µM. 40% of 4,900 active. shares compounds with KCNK9 inh. AID 492997. non-induced KCNK9-HEK293, FluxOR thallium flux;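 active = thallium signal drop beyond 5 SD of the untreated control mean, on both duplicate plates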
Hits are given with their value; . = inactive; / = no result given.

SMILES	KCNQ1 inh	KCNK9 inh	KCNK3 inh	hERG protect	Kir21 block	KCNQ1 pot	KCNK9 block conf	Kir2-1 spec	HEK293 Tl ctr
CC(C)NC(=O)Cn1cc(C(=O)C(=O)N2CCOCC2)c2ccccc21	.	.	.	.	.	.	/	/	/
Cn1c(=O)c2c(SCC(=O)Nc3nccs3)nc(C3CC3)nc2n(C)c1=O	.	.	.	.	.	.	/	/	/
CN1CCN(C(=S)NC(=O)c2cccc([N+](=O)[O-])c2)CC1	.	.	.	.	.	.	/	/	/
CN(CC(=O)Nc1ccccc1Cl)CC(=O)Nc1sc2c(c1C(N)=O)CCC2	.	.	.	.	.	.	/	/	/
CSc1ccc(C(=O)C2CCCN(C(=O)c3cc4cc(F)ccc4[nH]3)C2)cc1 (stereo not given)	.	.	.	.	.	.	.	.	.
COc1ccc(OC)c(-c2csc(N(Cc3ccco3)C(=O)c3cccs3)n2)c1	7	-12	.	.	.	.	49%	.	43%
Cc1cccc(-n2ncc3c2CCCC3NC(=O)CCN2CCCO2)c1C (stereo not given)	.	.	.	.	.	.	/	/	/
c1ccc(-n2c(SCc3nc(-c4cccs4)no3)nnc2-c2ccco2)cc1	.	.	.	.	.	.	/	/	/
O=C(Nc1cccc(Cl)c1)N(CCN1CCOCC1)Cc1cccc(Cl)c1	6	-11.8	-10.8	.	.	.	54.5%	.	34.0%
CCOc1cc(/C=C2\C(=O)N(Cc3ccc(C)cc3)C(C)=C2C(=O)OC)ccc1O	7	-11	.	.	.	.	41%	.	32%
COc1ccc(C(=O)NC(=S)Nc2ccc(CN3CCOCC3)cc2)cc1Br	.	.	.	.	.	.	.	.	.
CCN(N=Nc1cccc([N+](=O)[O-])c1)c1cccc([N+](=O)[O-])c1	.	-11.2	.	.	.	.	59.0%	.	40.5%
CC(=Nc1ccccc1)c1sc2ccccc2c1O	.	.	.	.	.	.	/	/	/
CCCCNC(=O)c1c(CSc2ccccc2)noc1C(=O)NCc1ccccc1	.	.	.	.	.	.	.	.	.
Cc1cccc(OCc2nc(-c3ccc(Br)o3)no2)c1	.	.	.	.	.	.	.	.	23.5%
CC(=O)n1cc([C@H]2C=C(C(=O)NCc3ccccc3)O[C@@H](OCCCCO)C2)c2ccccc21	.	.	.	.	.	.	.	.	.
O=C(Nc1ccccn1)c1ccc(Cl)c(S(=O)(=O)N2CCCC2)c1	.	.	.	.	.	.	/	/	/
CCOC(=O)C1CCN(Cc2c(F)cccc2Cl)CC1	.	.	.	.	.	.	/	/	/
CCCN(C(=O)COC(=O)CSc1ccc([N+](=O)[O-])cc1)C1CCS(=O)(=O)C1 (stereo not given)	/	/	.	/	/	/	/	/	/
COc1ccc(N(Cc2cc3cc(OC)ccc3[nH]c2=O)S(=O)(=O)c2ccc(NC(C)=O)cc2)cc1	.	.	.	.	.	.	/	/	/
COc1ccccc1C1CCN(Cc2ccc3ccccc3c2)CC1	.	.	.	.	.	.	.	28%	.
COc1ccc(NC(=O)c2cc(-c3cccnc3)nc3c(C)c(C)ccc23)c(OC)c1	.	.	.	.	.	.	.	.	.
CCC(c1nnnn1Cc1ccco1)N1CCC(C(N)=O)CC1 (stereo not given)	.	.	.	.	.	.	/	/	/
CCc1ccccc1N(C)S(=O)(=O)c1ccc2[nH]cc(C(=O)N3CCc4ccccc43)c(=O)c2c1	.	-9.3	.	.	.	.	.	.	25.5%
CC(C)(C)c1ccc(OCCC(=O)OCC(=O)NC(=O)NC2CCCC2)cc1	.	-9.8	.	.	.	.	.	.	.
SMILES	KCNQ1 inh	KCNK9 inh	KCNK3 inh	hERG protect	Kir21 block	KCNQ1 pot	KCNK9 block conf	Kir2-1 spec	HEK293 Tl ctr
CC(C)C[C@H](NC(=O)[C@@H]1Cc2ccccc2CN1C(=O)OC(C)(C)C)C(=O)NCC1CCC(C(=O)O)CC1 (stereo not given in full)	.	.	.	.	.	.	/	/	/
N/C(=N\OC(=O)C1CC1)c1ccc([N+](=O)[O-])s1	.	.	.	.	.	.	/	/	/
COc1cccc(Cn2cnc3c(NS(=O)(=O)c4cc(Cl)ccc4Cl)c(C)c(C)cc32)c1	.	-15.5	-9.48	.	.	.	64.0%	.	.
CCCCSc1cnn(-c2ccccc2)c(=O)c1SCCCC	6	-9.9	.	.	.	.	52%	.	48%
CCOc1ccc(/C=C2\SC(=S)N(NS(=O)(=O)c3ccc(C)cc3)C2=O)cc1OC	.	.	.	.	.	.	.	.	.
CC[C@@H]1[C@H]2CCCC(=O)N3CC[C@@H](C[C@@H]1Nc1ccccc1)[C@@H]23	.	.	.	.	.	.	/	/	/
Cc1cc(C)nc(Nc2ccccc2Br)n1	.	.	.	.	.	.	/	/	/
C/C(=N\NC(=O)c1c[nH]c2ccccc12)c1ccccn1	.	.	.	.	.	.	/	/	/
CCCCOC1CC(c2ccc(OCc3ccc(OC)cc3)c(OC)c2)N(C)O1 (stereo not given)	.	.	.	.	.	.	.	.	.
COc1ccc(Cn2c(C(C)C)nc3sc4ccccc4c(=O)c3c2=O)cc1	.	.	.	.	.	.	/	/	/
CCOC(=O)c1cc2c(ccn2C)n1Cc1ccc(C#N)cc1	.	-8.33	.	.	.	.	37.0%	.	30.5%
Cc1ccc(S(=O)(=O)N/N=C/c2ccc(OS(=O)(=O)c3ccc(C)c([N+](=O)[O-])c3)cc2)cc1	.	.	.	.	.	.	.	.	.
CC1=C(C(N)=O)C(c2ccc(Cl)c(Cl)c2)n2ncnc2N1 (stereo not given)	.	.	.	.	.	.	/	/	/
O=C(Nc1nccs1)c1c(O)c2c([nH]c1=O)CCCC2	.	.	.	.	.	.	/	/	/
O=S(=O)(Nc1nc(SCc2ccc(Cl)cc2)n[nH]1)c1ccc(F)cc1	.	-11	.	.	-10	.	28%	38%	42%
Cc1cccc(N2CCN(Cc3nc(-c4cccc(Oc5ccccc5)c4)oc3C)CC2)n1	.	.	.	.	.	.	.	.	.
